Results on twelve compounds are retold here after ChEMBL document CHEMBL1153176, “2,6-Dithienyl-4-furyl pyridines: Synthesis, topoisomerase I and II inhibition, cytotoxicity, structure-activity relationship, and docking study” (Bioorg Med Chem Lett, 2010).

Structures are written as SMILES.

For the first experiment, the species on record is Bos taurus. Description: Inhibition of calf thymus topoisomerase 1-mediated relaxation of supercoiled pBR322 DNA at 20 uM after 30 mins by agarose gel electrophoresis.
Conditions: not given
The essentials:
(§1)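 Compound at 20 or 100 μM, 37 °C for 30 min. Stopped with SDS/dye mix, run on 1% agarose in TBE for 10 h, stained with ethidium bromide (0.5 μg/mL).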
`c1coc(-c2cc(-c3ccsc3)nc(-c3cccs3)c2)c1` had an inhibition of 5%.
`Cc1ccc(-c2cc(-c3cccs3)nc(-c3sccc3C)c2)o1`: the inhibition stood at 0%.
`Cc1ccc(-c2cc(-c3ccsc3)nc(-c3ccsc3)c2)o1` yielded an inhibition of 0%.
On the same count and under the same terms, with `Cc1ccsc1-c1cc(-c2ccco2)cc(-c2sccc2C)n1` the figure was 88%; with `Cc1ccc(-c2cc(-c3ccsc3)nc(-c3cc(C)sc3C)c2)o1`, 0%; with `Cc1ccsc1-c1cc(-c2ccoc2)cc(-c2cccs2)n1`, 3%.
On the same count and under the same terms, the same measure for `Cc1ccsc1-c1cc(-c2ccco2)cc(-c2ccsc2)n1`: 9%; for `c1coc(-c2cc(-c3ccsc3)nc(-c3ccsc3)c2)c1`: 0%.
On to `Cc1ccsc1-c1cc(-c2ccoc2)cc(-c2sccc2C)n1`, for which the inhibition was 15%.
On the same count and under the same terms, with `Clc1ccc(-c2cc(-c3ccsc3)nc(-c3ccsc3)c2)o1` the figure was 0%; with `Clc1ccc(-c2cc(-c3ccsc3)nc(-c3cccs3)c2)o1`, 12%; with `Cc1ccc(-c2cc(-c3cccs3)nc(-c3cc(C)sc3C)c2)o1`, 0%.

Another experiment is filed under the species Bos taurus. Description: Inhibition of calf thymus topoisomerase 1-mediated relaxation of supercoiled pBR322 DNA at 100 uM after 30 mins by agarose gel electrophoresis.
Conditions: not given
Put shortly:
as §1
In the case of `c1coc(-c2cc(-c3ccsc3)nc(-c3cccs3)c2)c1`, the inhibition turned out to be 12%.
On the same count and under the same terms, the same measure for `Cc1ccc(-c2cc(-c3cccs3)nc(-c3sccc3C)c2)o1`: 0%; for `Cc1ccc(-c2cc(-c3ccsc3)nc(-c3ccsc3)c2)o1`: 0%.
Same read-out and setting: with `Cc1ccsc1-c1cc(-c2ccco2)cc(-c2sccc2C)n1` the figure was 92%; with `Cc1ccc(-c2cc(-c3ccsc3)nc(-c3cc(C)sc3C)c2)o1`, 0%.
`Cc1ccsc1-c1cc(-c2ccoc2)cc(-c2cccs2)n1` showed an inhibition of 9%.
On the same count and under the same terms, the same measure for `Cc1ccsc1-c1cc(-c2ccco2)cc(-c2ccsc2)n1`: 52%; for `c1coc(-c2cc(-c3ccsc3)nc(-c3ccsc3)c2)c1`: 0%.
Still for that read-out and setting: the same measure for `Cc1ccsc1-c1cc(-c2ccoc2)cc(-c2sccc2C)n1`: 30%; for `Clc1ccc(-c2cc(-c3ccsc3)nc(-c3ccsc3)c2)o1`: 14%; for `Clc1ccc(-c2cc(-c3ccsc3)nc(-c3cccs3)c2)o1`: 50%.
Compound `Cc1ccc(-c2cc(-c3cccs3)nc(-c3cc(C)sc3C)c2)o1` displayed an inhibition of 5%.

The target in a further experiment is DNA topoisomerase 2-alpha (Homo sapiens) (UniProt P11388). The experiment in a line: Inhibition of human topoisomerase 2 alpha-mediated relaxation of supercoiled pBR322 DNA at 20 uM after 30 mins by agarose gel electrophoresis.
DNA topoisomerase 2-alpha (Homo sapiens), sequence (P11388 whole entry): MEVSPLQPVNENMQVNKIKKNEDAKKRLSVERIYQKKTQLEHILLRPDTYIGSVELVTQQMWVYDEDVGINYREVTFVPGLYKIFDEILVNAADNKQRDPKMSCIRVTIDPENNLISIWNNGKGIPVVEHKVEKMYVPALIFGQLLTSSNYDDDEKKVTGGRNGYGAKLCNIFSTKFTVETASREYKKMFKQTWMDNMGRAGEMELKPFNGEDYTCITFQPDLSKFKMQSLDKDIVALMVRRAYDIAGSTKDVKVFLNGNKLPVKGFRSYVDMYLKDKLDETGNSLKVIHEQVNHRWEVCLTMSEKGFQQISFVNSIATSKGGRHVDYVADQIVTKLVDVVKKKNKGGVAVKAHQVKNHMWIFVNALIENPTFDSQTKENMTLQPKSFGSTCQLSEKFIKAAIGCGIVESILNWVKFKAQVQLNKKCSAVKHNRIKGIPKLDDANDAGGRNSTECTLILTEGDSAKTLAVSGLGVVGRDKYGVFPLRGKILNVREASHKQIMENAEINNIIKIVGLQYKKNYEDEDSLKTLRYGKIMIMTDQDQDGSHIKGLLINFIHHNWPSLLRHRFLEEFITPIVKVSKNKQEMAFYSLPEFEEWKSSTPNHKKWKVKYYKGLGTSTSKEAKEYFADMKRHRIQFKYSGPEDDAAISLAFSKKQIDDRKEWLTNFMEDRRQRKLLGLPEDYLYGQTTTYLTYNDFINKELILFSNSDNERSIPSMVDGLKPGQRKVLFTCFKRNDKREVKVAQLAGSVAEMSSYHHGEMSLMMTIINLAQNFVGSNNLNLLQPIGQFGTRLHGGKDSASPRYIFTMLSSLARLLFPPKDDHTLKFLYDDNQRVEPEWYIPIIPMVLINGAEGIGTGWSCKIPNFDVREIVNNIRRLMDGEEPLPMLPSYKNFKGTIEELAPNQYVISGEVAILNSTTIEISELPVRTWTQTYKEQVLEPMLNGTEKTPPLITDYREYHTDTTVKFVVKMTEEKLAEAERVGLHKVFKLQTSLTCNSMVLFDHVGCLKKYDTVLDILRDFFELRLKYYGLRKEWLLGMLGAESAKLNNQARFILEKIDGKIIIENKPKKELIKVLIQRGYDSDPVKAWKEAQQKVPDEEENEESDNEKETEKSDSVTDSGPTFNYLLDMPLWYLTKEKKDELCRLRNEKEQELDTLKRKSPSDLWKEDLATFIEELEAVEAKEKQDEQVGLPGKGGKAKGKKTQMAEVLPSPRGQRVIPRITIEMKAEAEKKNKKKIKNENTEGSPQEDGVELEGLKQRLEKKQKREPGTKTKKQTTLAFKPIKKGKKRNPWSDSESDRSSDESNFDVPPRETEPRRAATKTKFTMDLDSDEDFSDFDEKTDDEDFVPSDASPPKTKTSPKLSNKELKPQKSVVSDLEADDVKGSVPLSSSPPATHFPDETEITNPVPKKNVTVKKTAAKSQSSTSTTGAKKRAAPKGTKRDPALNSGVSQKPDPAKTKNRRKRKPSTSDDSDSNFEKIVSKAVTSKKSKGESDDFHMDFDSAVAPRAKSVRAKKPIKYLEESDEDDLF
Conditions: not given
The essentials: (§2)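 Human topo II (0.3 U) with 0.2 μg pBR322 in 50 mM Tris–HCl pH 8.0, 120 mM KCl, 10 mM MgCl2, 0.5 mM ATP, 0.5 mM DTT and BSA. Compound at 20 or 100 μM, 37 °C for 30 min. Stopped with 0.77% SDS/77 mM EDTA, run on 1% agarose at 1.5 V/cm for 10 h in TBE, stained with ethidium bromide.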
In turn, `c1coc(-c2cc(-c3ccsc3)nc(-c3cccs3)c2)c1` registered an inhibition of 0%.
In the case of `Cc1ccc(-c2cc(-c3cccs3)nc(-c3sccc3C)c2)o1`, the inhibition worked out at 15%.
The same measure, in the same setting: with `Cc1ccc(-c2cc(-c3ccsc3)nc(-c3ccsc3)c2)o1` the figure was 0%.
Still for that read-out and setting: the same measure for `Cc1ccsc1-c1cc(-c2ccco2)cc(-c2sccc2C)n1`: 14%.
On the same count and under the same terms, the same measure for `Cc1ccc(-c2cc(-c3ccsc3)nc(-c3cc(C)sc3C)c2)o1`: 0%; for `Cc1ccsc1-c1cc(-c2ccoc2)cc(-c2cccs2)n1`: 7%.
In the case of `Cc1ccsc1-c1cc(-c2ccco2)cc(-c2ccsc2)n1`, the inhibition is 11%.
Same read-out and setting: the same measure for `c1coc(-c2cc(-c3ccsc3)nc(-c3ccsc3)c2)c1`: 0%.
`Cc1ccsc1-c1cc(-c2ccoc2)cc(-c2sccc2C)n1`: the inhibition came out at 0%.
Still for that read-out and setting: the same measure for `Clc1ccc(-c2cc(-c3ccsc3)nc(-c3ccsc3)c2)o1`: 0%.
`Clc1ccc(-c2cc(-c3ccsc3)nc(-c3cccs3)c2)o1` displayed an inhibition of 7%.
On to `Cc1ccc(-c2cc(-c3cccs3)nc(-c3cc(C)sc3C)c2)o1`, for which the inhibition is 0%.

Another experiment shares this target. Description: Inhibition of human topoisomerase 2 alpha-mediated relaxation of supercoiled pBR322 DNA at 100 uM after 30 mins by agarose gel electrophoresis.
Conditions: not given
Put shortly:
as §2
`c1coc(-c2cc(-c3ccsc3)nc(-c3cccs3)c2)c1` had an inhibition of 34%.
In the case of `Cc1ccc(-c2cc(-c3cccs3)nc(-c3sccc3C)c2)o1`, the inhibition was found to be 25%.
On the same count and under the same terms, the same measure for `Cc1ccc(-c2cc(-c3ccsc3)nc(-c3ccsc3)c2)o1`: 5%; for `Cc1ccsc1-c1cc(-c2ccco2)cc(-c2sccc2C)n1`: 23%; for `Cc1ccc(-c2cc(-c3ccsc3)nc(-c3cc(C)sc3C)c2)o1`: 7%.
Same read-out and setting: with `Cc1ccsc1-c1cc(-c2ccoc2)cc(-c2cccs2)n1` the figure was 3%.
Compound `Cc1ccsc1-c1cc(-c2ccco2)cc(-c2ccsc2)n1` registered an inhibition of 58%.
Same read-out and setting: with `c1coc(-c2cc(-c3ccsc3)nc(-c3ccsc3)c2)c1` the figure was 32%; with `Cc1ccsc1-c1cc(-c2ccoc2)cc(-c2sccc2C)n1`, 0%; with `Clc1ccc(-c2cc(-c3ccsc3)nc(-c3ccsc3)c2)o1`, 8%.
As to `Clc1ccc(-c2cc(-c3ccsc3)nc(-c3cccs3)c2)o1`, the inhibition amounted to 55%.
`Cc1ccc(-c2cc(-c3cccs3)nc(-c3cc(C)sc3C)c2)o1` gave an inhibition of 0%.

The subject of the next experiment is DU-145. Description: Cytotoxicity against human DU145 cells after 3 days. The format is functional, cell-based. The conditions noted are these: DU-145, 72 h. The essentials: (§3)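 Cells seeded at 2–4 × 10⁴ per well and held overnight at 37 °C, 5% CO₂ in medium with 10% FBS. On day 1 the medium was replaced with medium holding graded compound concentrations. Absorbance read at 450 nm. IC50 from a four-parameter logistic fit of the 450 nm readings.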
Turning to `Cc1ccsc1-c1cc(-c2ccco2)cc(-c2sccc2C)n1`, it took 98.2 µM to reach half-maximal inhibition (IC50).
For `Cc1ccsc1-c1cc(-c2ccco2)cc(-c2ccsc2)n1`, the IC50 is more than 100 µM.
`Clc1ccc(-c2cc(-c3ccsc3)nc(-c3cccs3)c2)o1` registered an IC50 of more than 100 µM.

Another experiment has as its system MCF7. Description: Cytotoxicity against human MCF7 cells after 3 days. The format is functional, cell-based. The settings on record: MCF7, 72 h. Put shortly: as §3
`Cc1ccsc1-c1cc(-c2ccco2)cc(-c2sccc2C)n1` showed an IC50 of more than 100 µM.
The compound `Cc1ccsc1-c1cc(-c2ccco2)cc(-c2ccsc2)n1` yielded an IC50 of more than 100 µM.
The same measure, in the same setting: the same measure for `Clc1ccc(-c2cc(-c3ccsc3)nc(-c3cccs3)c2)o1`: more than 100 µM.

Another experiment concerns HCT-116. The experiment in a line: Cytotoxicity against human HCT116 cells after 3 days. The settings on record: HCT-116, 72 h. The experiment is classed as functional, cell-based. Put shortly:
as §3
As for `Cc1ccsc1-c1cc(-c2ccco2)cc(-c2sccc2C)n1`, the half-maximal inhibitory concentration (IC50) was more than 100 µM.
On to `Cc1ccsc1-c1cc(-c2ccco2)cc(-c2ccsc2)n1`, for which the IC50 was 51.1 µM.
The same measure, in the same setting: with `Clc1ccc(-c2cc(-c3ccsc3)nc(-c3cccs3)c2)o1` the figure was more than 100 µM.

For another experiment, the system named is MDA-MB-231. The experiment in a line: Cytotoxicity against human MDA-MB-231 cells after 3 days. The experiment is classed as functional, cell-based. The conditions noted are these: MDA-MB-231, 72 h. Put shortly: as §3
`Cc1ccsc1-c1cc(-c2ccco2)cc(-c2sccc2C)n1`: the IC50 amounted to 38.3 µM.
Compound `Cc1ccsc1-c1cc(-c2ccco2)cc(-c2ccsc2)n1` came in with an IC50 of 41.8 µM.
As for `Clc1ccc(-c2cc(-c3ccsc3)nc(-c3cccs3)c2)o1`, half-maximal inhibition (IC50) was put at 26.8 µM. This IC50 lies about 1.6-fold lower than the previous one.

The subject of a further experiment is HeLa. Description: Cytotoxicity against human HeLa cells after 3 days. The format is functional, cell-based. The settings on record: 72 h. Put shortly:
as §3
In turn, `Cc1ccsc1-c1cc(-c2ccco2)cc(-c2sccc2C)n1` displayed an IC50 of 35.8 µM.
Consider `Cc1ccsc1-c1cc(-c2ccco2)cc(-c2ccsc2)n1`, for which half-maximal inhibition (IC50) was put at 19.2 µM.
The compound `Clc1ccc(-c2cc(-c3ccsc3)nc(-c3cccs3)c2)o1` came in with an IC50 of 43.7 µM.

The inhibition is the relative decrease from the control value, in per cent. Low values mean a weak effect, high ones a strong effect. A word on the IC50: it is the concentration needed to halve the response being measured. Read a high IC50 as weaker potency in that assay.
